Source: PubChem (Johns Hopkins Ion Channel Center)
Rows were chosen to be rich in hits. Some 3.8% of all compounds tested hit in one or more screens of this group.
Kir21 inh: inhibitors of mouse Kir2.1 inward-rectifier potassium channel; P35561; HEK293-Kir2.1, FluxOR thallium flux fluorescence; hits give low values; B-score at 10 µM; hit rate 0.85% among 310,000;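 active = fluorescence ratio B-score at or below minus 3 SD of library scores, with starting-brightness B-score within 2 SD, cut at about -4.2 in these data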;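 note: channel flux triggered by added potassium and thallium sulfate stimulus; B-score of peak minus minimum fluorescence over baseline after thallium stimulus; more negative B-score means stronger Kir2.1 block with less thallium influx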
KCNQ1 inh: human KCNQ1 channel inhibition | CHO-K1 KCNQ1, FluxOR thallium flux fluorescence; hits give high values | hit rate 1.3% among 310,000 | P51787 | B-score at 10 µM;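 active = compounds whose thallium flux B-score, printed positive for inhibition, exceeds three library SD while starting fluorescence stays within three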;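 note: channel opened by potassium depolarization with thallium stimulus after 20 min compound exposure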
Target sequence (P51787 whole entry, looked up): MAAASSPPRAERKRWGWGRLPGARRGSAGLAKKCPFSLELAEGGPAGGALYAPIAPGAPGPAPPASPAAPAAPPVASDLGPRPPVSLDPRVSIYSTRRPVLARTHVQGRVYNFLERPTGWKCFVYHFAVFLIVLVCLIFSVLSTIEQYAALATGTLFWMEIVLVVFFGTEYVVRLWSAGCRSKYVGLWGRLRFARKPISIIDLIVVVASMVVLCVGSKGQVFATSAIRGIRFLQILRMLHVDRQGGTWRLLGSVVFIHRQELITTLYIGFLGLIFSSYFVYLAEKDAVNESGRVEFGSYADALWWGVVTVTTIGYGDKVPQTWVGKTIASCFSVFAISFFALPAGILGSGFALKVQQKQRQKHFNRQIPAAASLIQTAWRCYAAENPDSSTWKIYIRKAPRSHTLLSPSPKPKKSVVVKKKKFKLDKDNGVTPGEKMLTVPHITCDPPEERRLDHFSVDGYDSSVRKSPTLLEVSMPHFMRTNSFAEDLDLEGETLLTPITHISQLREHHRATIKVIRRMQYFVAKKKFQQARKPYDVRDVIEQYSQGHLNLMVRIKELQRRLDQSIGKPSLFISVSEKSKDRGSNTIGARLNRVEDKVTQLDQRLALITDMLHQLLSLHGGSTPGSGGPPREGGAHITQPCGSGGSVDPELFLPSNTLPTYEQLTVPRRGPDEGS
KCNQ1 pot: human KCNQ1 channel potentiation or activation | P51787 | CHO-K1 KCNQ1, thallium flux FluxOR fluorescence; hits give high values | B-score at 10 µM | hit rate 0.35% among 310,000 | AID 2648;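 active = fluorescence ratio B-score, a plate-corrected score, at least three library SD, with initial intensity B-score within 5 SD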
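Test system: CHO-K1 cells stably expressing KCNQ1 / Medium: assay buffer / Also added: depolarizing K+/Tl+ stimulus, K2SO4 and Tl2SO4 each 12.5 mM in 5x stock / Incubation: 90 min dye loading and 20 min compound exposure, both at room temperature / Signal: thallium influx via FluxOR fluorescence, kinetic imaging / Evaluation: B score of baseline-normalized fluorescence ratio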
KCNK9 block: human KCNK9 channel inhibition; Q9NPC2; B-score at 10 µM; AID 488922; HEK293 KCNK9, FluxOR thallium flux fluorescence; hits give low values; hit rate 1.2% among 310,000;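 active = ratio B-score over 3 SD below the library mean, with starting fluorescence within 5 SD of its mean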;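 note: negative B-score means less thallium flux so channel inhibition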
hERG rescue: hERG (human) protection from proarrhythmic block; Q12809; CHO-hERG, FluxOR thallium flux, dofetilide IC70 present; activation (rescue from dofetilide block), less the hit threshold, % at 10 µM; hit rate 0.51% among 310,000; AID 1511;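 active = activation above the mean of controls blocked by dofetilide plus 5 SD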;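 note: thallium influx through hERG after potassium depolarization seen as dye fluorescence rise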
KCNK3 inh: human KCNK3 channel inhibition, primary screen; O14649; CHO-KCNK3 thallium flux, FluxOR fluorescence; hits give low values; B-score at 10 µM; hit rate 0.84% among 340,000; AID 602410;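 active = B-score under library mean minus 4 SD, starting fluorescence ratio at most library mean plus 5 SD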;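 note: more negative B-score means stronger inhibition of thallium flux through KCNK3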
KCNK3 confirm: confirmation of human KCNK3 two-pore domain potassium channel inhibitors | AID 651638 | CHO-KCNK3 thallium flux, FluxOR fluorescence; 0% buffer, 100% carvedilol maximal block | ratio percent of control, % at 10 µM | shares compounds with KCNK3 inh | hit rate 99% among 2,400;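 active = ratio percent of control, averaged over triplicates, above buffer control mean plus 5 SD, cut at about 64% in these data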;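 note: ratio is the fluorescence rise from min to max over baseline after thallium stimulus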
KCNK3 uninduced: activity in cells without induced KCNK3 expression. non-induced KCNK3 parental cells, FluxOR thallium flux; hits give low values. hit rate 40% among 2,400. AID 651747. thallium flux ratio (lower = more inhibition) at 10 µM. shares compounds with KCNK3 inh;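 active = thallium flux ratio, averaged over three wells, more than 5 SD below the buffer control mean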;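 note: host cells are CHO cells without KCNK3 induction; ratio is peak minus trough fluorescence over baseline then normalized to buffer controls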
Numbers without * were called inactive.

How did CC1(C)Cc2cccc(C(=O)NCc3ccco3)c2O1 do in these assays?
Kir21 inh: 0.05; KCNQ1 inh: inactive; KCNQ1 pot: inactive; KCNK9 block: inactive; hERG rescue: -8; KCNK3 inh: -11*; KCNK3 confirm: 105*; KCNK3 uninduced: inactive

How did COc1ccc(NC(=O)CN2CCc3ccccc3C2)c([N+](=O)[O-])c1 do in these assays?
Kir21 inh: 0.01; KCNQ1 inh: inactive; KCNQ1 pot: inactive; KCNK9 block: inactive; hERG rescue: -4; KCNK3 inh: inactive

How did CC(C)c1ccc(-c2noc(C3CCCN(C(=O)c4ccc(F)cc4F)C3)n2)cc1 (stereo not drawn) do in these assays?
Kir21 inh: 0.25; KCNQ1 inh: inactive; KCNQ1 pot: inactive; KCNK9 block: inactive; hERG rescue: -11; KCNK3 inh: -9.8*; KCNK3 confirm: 134*; KCNK3 uninduced: 0.14*

How did O=C(C[n+]1cc(-c2ccc(Cl)cc2)n2c1CCC2)N1c2ccccc2Sc2ccccc21 do in these assays?
Kir21 inh: -0.1; KCNQ1 inh: inactive; KCNQ1 pot: inactive; KCNK9 block: inactive; hERG rescue: -17; KCNK3 inh: inactive

Results for O=C(Nc1ccc2c(c1)OCO2)Nc1ccc2c(c1)OCO2 ?
Kir21 inh: -1.1; KCNQ1 inh: inactive; KCNQ1 pot: inactive; KCNK9 block: inactive; hERG rescue: -7; KCNK3 inh: inactive

What do the screens show for `COc1ccc(Cl)cc1Nc1nc(C)nc2c1nnn2Cc1ccccc1`?
Kir21 inh: -0.4; KCNQ1 inh: inactive; KCNQ1 pot: inactive; KCNK9 block: inactive; hERG rescue: -5; KCNK3 inh: inactive

What do the screens show for `O=C(CCc1ccccc1)NNC(=O)COc1ccc([N+](=O)[O-])cc1`?
Kir21 inh: 0.2; KCNQ1 inh: inactive; KCNQ1 pot: inactive; KCNK9 block: inactive; hERG rescue: -8; KCNK3 inh: inactive

What do the screens show for `COc1ccc(Cl)cc1NC(=S)Nc1cccc(C)c1`?
Kir21 inh: 1.2; KCNQ1 inh: inactive; KCNQ1 pot: inactive; KCNK9 block: inactive; hERG rescue: -5; KCNK3 inh: -9.4*; KCNK3 confirm: 105*; KCNK3 uninduced: inactive

Results for CCN(c1ccccc1)S(=O)(=O)c1ccc(OC)c(NC(=O)c2ccc(=O)[nH]c2)c1 ?
KCNK3 inh: inactive

What do the screens show for `CCOc1ccc(C2=Nn3c(CC)nnc3SC2)cc1`?
KCNK3 inh: inactive

How did Cc1sc2ncnc(N3CCC(C(=O)Nc4ccc(OC(F)F)c(Cl)c4)CC3)c2c1C do in these assays?
KCNK3 inh: -13*; KCNK3 confirm: 142*; KCNK3 uninduced: 0.14*

What do the screens show for `Cc1cc(NC(=O)c2cc3cccc([N+](=O)[O-])c3[nH]2)ccc1F`?
Kir21 inh: 0.05; KCNQ1 inh: 11*; KCNQ1 pot: inactive; KCNK9 block: inactive; hERG rescue: -8; KCNK3 inh: -13*; KCNK3 confirm: 126*; KCNK3 uninduced: 0.14*

How did CCc1ccc2c(CN(C)Cc3ccc(OC(F)F)c(OC)c3)cc(=O)oc2c1 do in these assays?
Kir21 inh: 2.4; KCNQ1 inh: inactive; KCNQ1 pot: inactive; KCNK9 block: inactive; hERG rescue: -5; KCNK3 inh: -16*; KCNK3 confirm: 128*; KCNK3 uninduced: 0.15*

Results for CCC(c1nnnn1Cc1ccccc1)N1CCN(C(=O)c2ccco2)CC1 (stereo not drawn) ?
Kir21 inh: 1.9; KCNQ1 inh: inactive; KCNQ1 pot: inactive; KCNK9 block: inactive; hERG rescue: -9; KCNK3 inh: -12*; KCNK3 confirm: 72*; KCNK3 uninduced: inactive

Results for CCN(CC)CCN(C(=O)c1ccc(Br)s1)c1nc2cc3c(cc2s1)OCCO3 ?
Kir21 inh: 1.1; KCNQ1 inh: inactive; KCNQ1 pot: inactive; KCNK9 block: inactive; hERG rescue: -20; KCNK3 inh: inactive

Results for COc1ccc(C(C)=O)cc1CSc1nnc(Nc2ccc(C)cc2C)s1 ?
Kir21 inh: 0.16; KCNQ1 inh: inactive; KCNQ1 pot: inactive; KCNK9 block: inactive; hERG rescue: -11; KCNK3 inh: inactive

How did Nc1cnn(Cc2ccccc2F)c1 do in these assays?
Kir21 inh: -0.01; KCNQ1 inh: inactive; KCNQ1 pot: inactive; KCNK9 block: inactive; hERG rescue: -26; KCNK3 inh: inactive

How did Cc1ccccc1CN(C)Cc1cc(=O)oc2c(C)c(C)ccc12 do in these assays?
Kir21 inh: -2.1; KCNQ1 inh: 9*; KCNQ1 pot: inactive; KCNK9 block: inactive; hERG rescue: -21; KCNK3 inh: -11*; KCNK3 confirm: 118*; KCNK3 uninduced: 0.14*

What do the screens show for `CCOc1ccc(Br)cc1S(=O)(=O)NC1CCCC1`?
KCNK3 inh: inactive

Results for Cc1cc(O)c(C(C)C)cc1NC(=O)Nc1cc(Cl)ccc1Cl ?
KCNK3 inh: -12*; KCNK3 confirm: 114*; KCNK3 uninduced: 0.16*

Results for COc1ccc(Br)cc1CSC(=N)N ?
Kir21 inh: -0.23; KCNQ1 inh: inactive; KCNQ1 pot: inactive; KCNK9 block: inactive; hERG rescue: -9; KCNK3 inh: inactive

What do the screens show for `COC(=O)c1cn(CCOc2ccc(C)cc2)c2ccccc12`?
Kir21 inh: -1.2; KCNQ1 inh: inactive; KCNQ1 pot: inactive; KCNK9 block: inactive; hERG rescue: -5; KCNK3 inh: -8.9*; KCNK3 confirm: 108*; KCNK3 uninduced: inactive

How did COc1ccc(C2CC(c3ccccc3)=NN2C(=O)COC(=O)C2CC2)cc1 (stereo not drawn) do in these assays?
Kir21 inh: 1.4; KCNQ1 inh: inactive; KCNQ1 pot: inactive; KCNK9 block: inactive; hERG rescue: -8; KCNK3 inh: inactive
